ChEMBL document CHEMBL3525963, “Tissue distribution and elimination of [14C]apixaban in rats” (Drug Metab Dispos, 2011)

Columns and labels:
Parameters in all cases: dose 5 mg/kg, dosed compound name [14C]-apixaban, route oral
Conditions in all cases: in vivo
Rattus norvegicus [1] = assay: Biodistribution in male Sprague-Dawley rat salivary gland at 5 mg/kg, po administered as single dose measured after 0.5 hrs; assay type: ADME, organism-based
Liver [2] = assay: Biodistribution in male Sprague-Dawley rat liver at 5 mg/kg, po administered as single dose measured after 24 hrs; assay type: ADME, organism-based
Method in brief: (§1)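 [14C]apixaban (1.0 mg/mL, 20 μCi/mL) in 0.5% Tween 80 in Labrafil, given by oral gavage at 100 μCi/kg to male rats (225-252 g) fasted overnight through 4 h post-dose. One rat per time point. Carcasses frozen in hexane/dry ice and cut into 40 µm sagittal sections. QWBA read on phosphor plates against [14C]glucose standards, reported as µg eq/g. LLOQ 0.037 µg eq/g.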

Pancreas = assay: Biodistribution in female Sprague-Dawley rat pancreas at 5 mg/kg, po administered as single dose measured after 24 hrs; assay type: ADME, organism-based
Method in brief: (§2)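 Quantitative whole-body autoradiography was run after a single 5 mg/kg (100 μCi/kg) oral gavage to fasted female or pregnant SD rats, one rat per time point. Carcasses were frozen in hexane/dry ice, and 40 µm sagittal sections were dried at −20°C for at least 48 h. Sections were exposed to a phosphor plate alongside [14C]glucose standards (0.001–6.5 µCi/g). Results are µg eq/g, with LLOQ 0.037 µg eq/g.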

Heart [3] = assay: Biodistribution in female Sprague-Dawley rat heart at 5 mg/kg, po administered as single dose measured after 24 hrs; assay type: ADME, organism-based; method in brief: as §2
Spleen [4] = assay: Biodistribution in female Sprague-Dawley rat spleen at 5 mg/kg, po administered as single dose measured after 8 hrs; assay type: ADME, organism-based
Method in brief: (§3)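 [¹⁴C]Apixaban given by oral gavage at 5 mg/kg (100 μCi/kg) in 0.5% Tween 80 in Labrafil (1.0 mg/mL dosing solution) to rats fasted overnight through 4 h post-dose. One rat per time point; carcass frozen in hexane/dry ice. Quantitative whole-body autoradiography used 40 µm sagittal sections and a phosphor imaging plate calibrated with [¹⁴C]glucose standards (0.001–6.5 μCi/g). Read-out in µg eq apixaban/g; LLOQ 0.037 μg eq/g.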

Heart [5] = assay: Biodistribution in female Sprague-Dawley rat heart at 5 mg/kg, po administered as single dose measured after 8 hrs; assay type: ADME, organism-based; method in brief: as §2
Adrenal gland = assay: Biodistribution in female Sprague-Dawley rat adrenal gland at 5 mg/kg, po administered as single dose measured after 1 hr; assay type: ADME, organism-based; method in brief: as §3
Spleen [6] = assay: Biodistribution in male Sprague-Dawley rat spleen at 5 mg/kg, po administered as single dose measured after 24 hrs; assay type: ADME, organism-based
Method in brief: (§4)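 Fasted male SD rats (225-252 g) each received one oral gavage dose of [14C]apixaban, 5 mg/kg (100 μCi/kg), in 0.5% Tween 80/Labrafil vehicle. One rat was killed per time point, from 0.5 to 168 h. Frozen carcasses were cut into 40 µm sagittal whole-body sections and read by QWBA phosphor imaging against [14C]glucose calibrants. Results are in µg apixaban eq/g; BLQ <0.037 µg eq/g.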

Rattus norvegicus [7] = assay: Biodistribution in male Sprague-Dawley rat kidney cortex at 5 mg/kg, po administered as single dose measured after 72 hrs; assay type: ADME, organism-based; method in brief: as §4
Rattus norvegicus [8] = assay: Biodistribution in male Sprague-Dawley rat bone marrow at 5 mg/kg, po administered as single dose measured after 1 hr; assay type: ADME, organism-based
Method in brief: (§5)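 Fasted male rats, 225-252 g, received [14C]apixaban by single oral gavage at 100 μCi/kg in 0.5% Tween 80/Labrafil. One rat was killed per time point and the carcass frozen. Tissue radioactivity was quantified by QWBA (40 µm sagittal sections, phosphor plate, [14C]glucose calibration) as µg eq apixaban/g, with LLOQ 0.037 μg eq/g.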

Lung = assay: Biodistribution in male Sprague-Dawley rat lung at 5 mg/kg, po administered as single dose measured after 1 hr; assay type: ADME, organism-based; method in brief: as §1
Blood [9] = assay: Biodistribution in male Sprague-Dawley rat blood at 5 mg/kg, po administered as single dose measured after 4 hrs; assay type: ADME, organism-based; method in brief: as §3
Rattus norvegicus [10] = assay: Biodistribution in male Sprague-Dawley rat brown fat at 5 mg/kg, po administered as single dose measured after 4 hrs; assay type: ADME, organism-based, Brown adipose tissue; method in brief: as §5
Thymus [11] = assay: Biodistribution in pregnant Sprague-Dawley rat thymus at 5 mg/kg, po administered as single dose measured after 8 hrs; assay type: ADME, organism-based
Rattus norvegicus [12] = assay: Biodistribution in pregnant Sprague-Dawley rat placenta at 5 mg/kg, po administered as single dose measured after 8 hrs; assay type: ADME, organism-based
[13] = Drug level in lactating Sprague-Dawley rat milk at 5 mg/kg, po administered as single dose after 1 hr; assay type: ADME, organism-based
Harderian gland = assay: Biodistribution in female Sprague-Dawley rat harderian gland at 5 mg/kg, po administered as single dose measured after 4 hrs; assay type: ADME, organism-based; method in brief: as §3
Muscle tissue = assay: Biodistribution in female Sprague-Dawley rat muscle at 5 mg/kg, po administered as single dose measured after 1 hr; assay type: ADME, organism-based; method in brief: as §3
Thymus [14] = assay: Biodistribution in pregnant Sprague-Dawley rat thymus at 5 mg/kg, po administered as single dose measured after 4 hrs; assay type: ADME, organism-based
Blood [15] = assay: AUC (0 to t) in lactating Sprague-Dawley rat blood at 5 mg/kg, po administered as single dose; assay type: ADME, organism-based
Blood [16] = assay: Biodistribution in pregnant Sprague-Dawley rat blood at 5 mg/kg, po administered as single dose measured after 24 hrs; assay type: ADME, organism-based
Method in brief: (§6)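 Fasted pregnant SD rats (n=6, 270-319 g) each received one oral gavage dose of [14C]apixaban, 5 mg/kg (100 μCi/kg), in 0.5% Tween 80/Labrafil. One rat was killed at each of 0.5, 1, 4, 8, 24 and 48 h. Carcasses were frozen in hexane/dry ice, cut into 40 µm sagittal sections, exposed to phosphor plates and quantified against [14C]glucose standards as µg eq/g. LLOQ was 0.037 µg eq/g.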

Rattus norvegicus [17] = assay: Biodistribution in pregnant Sprague-Dawley rat pituitary gland at 5 mg/kg, po administered as single dose measured after 0.5 hrs; assay type: ADME, organism-based
Rattus norvegicus [18] = assay: Biodistribution in pregnant Sprague-Dawley rat bone marrow at 5 mg/kg, po administered as single dose measured after 1 hr; assay type: ADME, organism-based
Heart [19] = assay: Biodistribution in pregnant Sprague-Dawley rat heart at 5 mg/kg, po administered as single dose measured after 1 hr; assay type: ADME, organism-based
Rattus norvegicus [20] = assay: Biodistribution in pregnant Sprague-Dawley rat kidney cortex at 5 mg/kg, po administered as single dose measured after 1 hr; assay type: ADME, organism-based
Liver [21] = assay: Biodistribution in pregnant Sprague-Dawley rat liver at 5 mg/kg, po administered as single dose measured after 1 hr; assay type: ADME, organism-based; method in brief: as §6
Rattus norvegicus [22] = assay: Biodistribution in fetal brain of pregnant Sprague-Dawley rat at 5 mg/kg, po administered as single dose measured after 1 hr; assay type: ADME, organism-based
Method in brief: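 Pregnant SD rats received a single oral gavage of [14C]apixaban at 5 mg/kg (100 μCi/kg; 1.0 mg/mL, 20 μCi/mL in 0.5% Tween 80/Labrafil) after fasting, one dam per time point. Frozen carcasses were cut into 40 µm sagittal sections and read by phosphor-imaging QWBA against [14C]glucose standards. Fetal tissue radioactivity is reported as µg eq/g, with LLOQ 0.037 µg eq/g.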

- Radiolabel recovery (Rattus norvegicus [1]): 0.3 ugequiv/g
- Radiolabel recovery (Liver [2]): < 0.037 ugequiv/g
- Radiolabel recovery (Pancreas): Not detected assumed BLQ
- Radiolabel recovery (Heart [3]): Not detected assumed BLQ
- Radiolabel recovery (Spleen [4]): 0.13 ugequiv/g
- Radiolabel recovery (Heart [5]): 0.11 ugequiv/g
- Radiolabel recovery (Adrenal gland): 1.1 ugequiv/g
- Radiolabel recovery (Spleen [6]): Not detected assumed BLQ
- Radiolabel recovery (Rattus norvegicus [7]): Not detected assumed BLQ
- Radiolabel recovery (Rattus norvegicus [8]): 0.57 ugequiv/g
- Radiolabel recovery (Lung): 0.7 ugequiv/g
- Radiolabel recovery (Blood [9]): 0.6 ugequiv/g
- Radiolabel recovery (Rattus norvegicus [10]): 0.53 ugequiv/g
- Radiolabel recovery (Thymus [11]): 0.05 ugequiv/g
- Radiolabel recovery (Rattus norvegicus [12]): 0.1 ugequiv/g
- Radiolabel recovery [13]: 4.56 µg/mL
- Radiolabel recovery (Harderian gland): 1.12 ugequiv/g
- Radiolabel recovery (Muscle tissue): 0.27 ugequiv/g
- Radiolabel recovery (Thymus [14]): 0.54 ugequiv/g
- AUCt (Blood [15]): 1940 ngequiv.hr/g
- Radiolabel recovery (Blood [16]): Not detected assumed BLQ
- Radiolabel recovery (Rattus norvegicus [17]): 0.72 ugequiv/g
- Radiolabel recovery (Rattus norvegicus [18]): 0.33 ugequiv/g
- Radiolabel recovery (Heart [19]): 0.93 ugequiv/g
- Radiolabel recovery (Rattus norvegicus [20]): 2.03 ugequiv/g
- Radiolabel recovery (Liver [21]): 7.38 ugequiv/g
- Radiolabel recovery (Rattus norvegicus [22]): 0.05 ugequiv/g
Compound: COc1ccc(-n2nc(C(N)=O)c3c2C(=O)N(c2ccc(N4CCCC[14C]4=O)cc2)CC3)cc1
